T cell HTS = T cell immune modulation candidate | 2C CD8+ T cell-vesicle binding, flow cytometry; hits give low values | response (vesicle binding), % at 7 µM | actives 0.068% (n = 330,000);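 active means response, share of CD8 T cells binding vesicles, and their 90th percentile fluorescence all below set limits, cut at about 80% in these data, passing the limit was not always enough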;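 further: values below 100% mean blocked vesicle binding to the CD8+ T cells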
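Assay system: 2C TCR transgenic mouse naive CD8+ T cells, MACS-purified | Read-out: CD8+ gate FL2 mean fluorescence as % of same-row positive control | Signal: High-throughput flow cytometry with anti-B7-1 and anti-CD8 staining | Timing: Binding step 1.5 h, 37 °C, antibody labelling 20 min, ice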
ALR H2O2 inh = blocks human ALR sulfhydryl oxidase activity. purified ALR, DTT oxidation, H2O2 HRP-luminol luminescence. inhibition, % (test concentration not listed). actives 3.8% (n = 290,000). AID 485317;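 active means mean replicate inhibition above about 79%, with every replicate also reaching it, limit read from the data; inconclusive means only one of the two criteria met; inactive means mean below limit and not every replicate reaching it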
Target sequence (P55789 whole entry, looked up): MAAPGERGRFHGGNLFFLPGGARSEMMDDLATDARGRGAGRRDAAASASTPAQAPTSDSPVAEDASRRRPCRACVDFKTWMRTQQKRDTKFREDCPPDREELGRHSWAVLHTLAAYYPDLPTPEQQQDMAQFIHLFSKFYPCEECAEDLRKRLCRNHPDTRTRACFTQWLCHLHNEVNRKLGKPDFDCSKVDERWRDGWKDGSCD
Glyco luc inh = blocks N-linked glycosylation in D54 reporter cells; D54 ERlucT glycosylation luciferase reporter, 24 h; percent of 100 nM tunicamycin response; reporter increase, % at 12.5 µM; actives 0.23% (n = 360,000);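 active means mean luciferase reporter signal, scaled so untreated is 0 and the glycosylation-blocking control 100, at or above a set limit in every replicate; inconclusive means mean reaches the limit but not every replicate does; inactive means mean below the limit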;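 further: luciferase carries N-glycosylation sites so blocking glycosylation raises the light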
Large screens that a line does not name were inactive. The full list was thinned out, with hits kept by preference.

C[C@]12CC[C@@H](O)CC1=CCC1C2CC[C@@]2(C)C1C[C@@H](F)[C@H]2O (some centres not stated)	none (no result: T cell HTS, ALR H2O2 inh)
COC(=O)C1=C(c2ccc(F)cc2F)C[C@@H]2CC[C@H]1N2C(=O)NCCCOC(C)C	none
CCCCC1C(=O)NC(=S)N(C)C1=O (configuration not stated)	none (no result: T cell HTS, ALR H2O2 inh)
CN1[C@@H]2CCC[C@H]1CC(=O)C2	none (no result: T cell HTS, ALR H2O2 inh)
ClCCOCOCCCl	none
CCC1(c2ccccc2)C(=O)NC(=S)NC1=O	none (no result: T cell HTS, ALR H2O2 inh)
Brc1cccc(CNCCc2ccc3c(c2)OCO3)c1	none
Cc1ccc(/C=C2\C(=O)NC(=O)N(CCc3ccc(F)cc3)C2=O)o1	none
C1CN(P2(N3CC3)=NP(N3CC3)(N3CC3)=NP(N3CC3)(N3CC3)=N2)CCO1 (configuration not stated)	none (no result: T cell HTS, ALR H2O2 inh)
Cc1[nH]c2ccc(O)cc2c1CCN	ALR H2O2 inh 96
C/C(=N\NC(=O)c1ccccc1O)c1c(O)n(C2CCCCC2)c(=O)[nH]c1=O	none
CCOC(=O)C1(CCc2ccccc2)CCN(C(C)CSC)CC1 (configuration not stated)	none (no result: ALR H2O2 inh)
C/C(=N\NC(=O)c1ccccc1O)c1c(O)n(Cc2ccccc2)c(=O)[nH]c1=O	none
CNC(=O)NC(O)C(Cl)(Cl)Cl (configuration not stated)	none
COC12c3ccccc3-c3ccccc3C1C(C(=O)O)C2C(=O)O (configuration not stated)	none (no result: T cell HTS, ALR H2O2 inh)
COC(=O)C1=C(c2cccc(OCc3ccccc3)c2)C[C@@H]2CC[C@H]1N2C(=O)NCc1cc(C)oc1C(F)(F)F	none
C/C=C1\NC(=O)[C@@H](NC(=O)[C@H](CCc2ccc(O)cc2)NC(=O)[C@H](C)NC(=O)[C@H](O)CO)[C@@H](C)OC(=O)[C@H](C(C)C)NC(=O)[C@H](Cc2ccc(O)cc2)N(C)C(=O)[C@H](Cc2ccccc2)N2C(=O)C(CC[C@H]2O)NC1=O (some centres not stated)	none (no result: ALR H2O2 inh)
COC(=O)C1=C(c2ccc(F)cc2F)C[C@@H]2CC[C@H]1N2C(=O)NCCOc1ccccc1Cl	none
O=C1NC(=O)C(=Cc2ccc(Sc3ccccc3)o2)C(=O)N1	none
COP(=O)(OC)C(Nc1ccccc1)c1ccccc1 (configuration not stated)	ALR H2O2 inh 96
Cc1ccc(/C=C2\C(=O)NC(=O)N(Cc3ccccc3Cl)C2=O)o1	ALR H2O2 inh 99
Oc1ccc(O)c2c1C1(Cl)C(Cl)=C(Cl)C2(Cl)C1(Cl)Cl	none (no result: T cell HTS, ALR H2O2 inh)
N#CC1=C(N)Oc2c(c(=O)oc3ccccc23)C1c1cccnc1 (configuration not stated)	none
N[C@@]1(C(=O)O)CC[C@@H](C(=O)O)C1	none
N#CC1=C(N)Oc2c(c(=O)sc3ccccc23)C1c1ccncc1 (configuration not stated)	ALR H2O2 inh 95
O=C1NCN(c2ccccc2)C12CCN(C(c1ccnc3ccccc13)c1nnnn1C1CCCCC1)CC2 (configuration not stated)	none (no result: T cell HTS, ALR H2O2 inh)
Cn1c(O)c(C(=O)c2ccccc2)c(=O)n(C)c1=O	none
C/C(=N\Nc1ccccc1)c1c(O)n(-c2ccccc2)c(=O)[nH]c1=O	ALR H2O2 inh 99
Cc1cc(OCC(=O)N2CCC(C(=O)O)(c3ccccc3)CC2)c2c(C)c(C)c(=O)oc2c1	none
CN1CCN(c2c(N)c(=O)oc3ccccc23)CC1	ALR H2O2 inh 99
CCN(C=C1CC2C3CC=C4CC(O)CCC4(C)C3CCC2(C)C1=O)CC (configuration not stated)	none (no result: T cell HTS, ALR H2O2 inh)
CC1CCCN(CC(=O)N2CCCc3ccccc32)C1 (configuration not stated)	none
O=C1NC(=O)C(=Cc2ccc(-c3ccc(S(=O)(=O)N4CCOCC4)cc3)o2)C(=O)N1	ALR H2O2 inh 92
CCN1CCN(Cc2cc(Br)ccc2O)CC1	none
C/C(=N\Nc1ccccc1)c1c(O)n(Cc2ccccc2)c(=O)[nH]c1=O	ALR H2O2 inh 98
O=C(O)C1Cc2ccccc2N2CCCC12 (configuration not stated)	ALR H2O2 inh 92
CS(=O)(=O)c1ccc(C2=C(CNC(=O)c3ccncc3)[C@H]3CC[C@@H](C2)N3Cc2ccco2)cc1	none (no result: T cell HTS, ALR H2O2 inh)
CCOC(=O)C1=Nc2ccccc2/C1=C\c1c(O)n(C)c(=O)n(C)c1=O	ALR H2O2 inh 98
CCCNC(=O)N1[C@H]2CC[C@@H]1C(C(=O)OC)=C(c1ccc(OC(F)(F)F)cc1)C2	none
C/C(=N\Nc1ccccc1)c1c(O)[nH]c(=O)[nH]c1=O	none
O=C1NC(=O)C(=Cc2ccc(N3CCOCC3)cc2)C(=O)N1	none
Cn1c(O)c(C=Nc2ccccc2-c2ccccc2)c(=O)n(C)c1=O	none (no result: ALR H2O2 inh)
CCOC(=O)CSc1ccc(C(=O)N2CCC3(CC2)OCCO3)cc1[N+](=O)[O-]	none
COc1ccc(NC(c2ccccc2)P(=O)(Oc2ccccc2)Oc2ccccc2)cc1 (configuration not stated)	none
O=C(O)CCn1cc(C=C2C(=O)NC(=O)NC2=O)c(-c2cc3ccccc3oc2=O)n1	ALR H2O2 inh 97
O=C1NC(=O)C(=Cc2ccc(-c3ccc(F)cc3O)o2)C(=O)N1	ALR H2O2 inh 98
C/C(=C\c1ccc(N(C)C)cc1)[N+](=O)[O-]	none (no result: ALR H2O2 inh)
O=C1NC(=O)C(=Cc2ccc(-c3ccc(Cl)cc3)o2)C(=O)N1	ALR H2O2 inh 94
O=[N+]([O-])c1ccc(OP(=O)(O)Oc2ccc([N+](=O)[O-])cc2)cc1	none (no result: T cell HTS, ALR H2O2 inh)
O=C1NC(=O)C2(Cc3ccccc3N3CCCC32)C(=O)N1 (configuration not stated)	ALR H2O2 inh 99
COc1ccc(NC2Oc3cc4c(cc3C(c3cc(OC)c(OC)c(OC)c3)C2C)OCO4)cc1 (configuration not stated)	none (no result: T cell HTS, ALR H2O2 inh)
CC1(C)NC(=S)C(C)(C)N1N=O	none (no result: T cell HTS, ALR H2O2 inh)
C=CCC1(CCCCC)C(=O)NC(=S)NC1=O	none (no result: T cell HTS, ALR H2O2 inh)
ClCCNc1nc2ccc(Cl)cc2[nH]1	ALR H2O2 inh 98
CN1CCN(c2ccccc2N)CC1	none
CC(C#N)CCC#N (configuration not stated)	none
Cc1ccc(/C=C2/C(=O)NC(=O)N(Cc3ccc(F)cc3)C2=O)o1	none (no result: ALR H2O2 inh, Glyco luc inh)
O=C1NC(=O)N(Cc2ccccc2Cl)C(=O)/C1=C/c1cccs1	ALR H2O2 inh 97
Cc1ccc2c(c1)=C/C(=C\c1c(O)[nH]c(=S)[nH]c1=O)C(=O)N=2	ALR H2O2 inh 97 (no result: Glyco luc inh)
O=C(NC1CCCCC1)N1Cc2cc(-c3cccc(F)c3)ccc2-n2nncc2C1	none (no result: T cell HTS, ALR H2O2 inh)
CSCCC(NC(=O)CCC(=O)OC1CC[C@H]2[C@@H]3CC[C@H]4CC(=O)CC[C@]4(C)[C@H]3CC[C@]12C)C(=O)O (some centres not stated)	none
Cc1[nH]c2ccc(OCc3ccccc3)cc2c1CCN	none
Cc1ccc2c(c1)=NC(=O)/C(=C/c1c(O)[nH]c(=O)[nH]c1=O)C=2	none
CCN1CCN(Cc2cc(Br)cc(Br)c2O)CC1	ALR H2O2 inh 99
O=C1NCN(c2ccccc2)C12CCN(C(c1ccccc1)c1nnnn1Cc1ccccc1)CC2 (configuration not stated)	none (no result: T cell HTS, ALR H2O2 inh)
O=C1NC(=O)C2(Cc3ccccc3N3CCCC32)C(=O)N1c1ccccc1 (configuration not stated)	none
CN(C)c1ccc(/C=C/[N+](=O)[O-])cc1	ALR H2O2 inh 98
O=C1NC(=O)N(Cc2ccc(F)cc2)C(=O)/C1=C/c1cccs1	ALR H2O2 inh inconclusive
O=C(O)Cn1cc(C=C2C(=O)NC(=O)NC2=O)c2ccccc21	none

Assay outcomes deposited in PubChem BioAssay by several laboratories.
